Results from ChEMBL document CHEMBL5661972, “In vitro biological activity of a novel small-molecule inhibitor of polo-like kinase 1” (Mol Cancer Ther, 2007).
Active and inactive are the calls of the source. The calls are words filed in the database; no cut-off is given here.

Tests used:
NHDF [1] = assay: Induction of cell cycle arrest in human HDF cells assessed as accumulation of cells at Sub-2N phase at 3 micromol/L incubated for 24 hrs by propidium iodide staining based flow cytometry analysis (reference value: 0.2 %); type: toxicity; details: 3 µM, dose 3 µmol/L
How it was run: (§1)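 Cells seeded in six-well plates at densities that keep them in log growth (HDF 120,000, 60,000 or 30,000; H460 100,000, 50,000 or 25,000 per well for 24, 48 or 72 h). Treated with 1 or 3 μmol/L. Floating and adherent cells collected, ethanol-fixed, permeabilized with Triton X-100 and stained with propidium iodide. DNA content read by flow cytometry as % singlet cells.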

[2] = Selectivity ratio of IC50 for cytotoxicity against human HDF cells to IC50 for antiproliferative activity against human BT-474 cells; type: toxicity, cell-based; details: HDF cells versus BT-474 cells, read-out: Ratio IC50
NCI-H460 [3] = assay: Induction of cell cycle arrest in human NCI-H460 cells assessed as accumulation of cells at >4N phase at 1 micromol/L incubated for 48 hrs by propidium iodide staining based flow cytometry analysis (reference value: 0.9 %); type: functional; details: dose 1 µmol/L, at 1 µM; how it was run: as §1
NCI-H460 [4] = assay: Induction of cell cycle arrest in human NCI-H460 cells assessed as accumulation of cells at Sub-2N phase at 1 micromol/L incubated for 48 hrs by propidium iodide staining based flow cytometry analysis (reference value: 2.5 %); type: functional; details: dose 1 µmol/L, at 1 µM
NHDF [5] = assay: Induction of cell cycle arrest in human HDF cells assessed as accumulation of cells at >4N phase at 3 micromol/L incubated for 72 hrs by propidium iodide staining based flow cytometry analysis (reference value: 1.4 %); type: toxicity; details: 3 µM, dose 3 µmol/L; how it was run: as §1
NCI-H460 [6] = assay: Induction of cell cycle arrest in human NCI-H460 cells assessed as accumulation of cells at S phase at 1 micromol/L incubated for 48 hrs by propidium iodide staining based flow cytometry analysis (reference value: 18.5 %); type: functional; details: dose 1 µmol/L, at 1 µM
NCI-H460 [7] = assay: Induction of cell cycle arrest in human NCI-H460 cells assessed as accumulation of cells at G2-M phase at 1 micromol/L incubated for 72 hrs by propidium iodide staining based flow cytometry analysis (reference value: 18.2 %); type: functional; details: dose 1 µmol/L
[8] = target: Vascular endothelial growth factor receptor 2 (Homo sapiens, UniProt P35968); assay: Inhibition of VEGFR2 (unknown origin)
HeLa = assay: Antiproliferative activity against human HeLa cells assessed as inhibition of cell growth; type: functional, cell-based
NCI-H460 [9] = assay: Induction of cell cycle arrest in human NCI-H460 cells assessed as accumulation of cells at Sub-2N phase at 1 micromol/L incubated for 72 hrs by propidium iodide staining based flow cytometry analysis (reference value: 2.1 %); type: functional; details: dose 1 µmol/L, at 1 µM
[10] = Cytotoxicity against human HDF cells assessed as outgrowth of cells at 3.3 micromol/L incubated for 72 hrs by methylene blue staining based analysis relative to control; type: toxicity, cell-based; details: HDF cells (NHDF, human dermal fibroblasts), dose 3.3 µmol/L, read-out: Activity
How it was run: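 HDF seeded at 1,300 and H460 at 600 per well in 96-well plates. After 24 h, exposed to vehicle (0.3% DMSO) or compound at 0.37–30 μmol/L for 72 h. Wells were then washed with PBS and refed with drug-free medium containing gentamicin. Regrowth was followed by methylene blue staining at set time points over 13 days in total.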

NHDF [11] = assay: Induction of cell cycle arrest in human HDF cells assessed as accumulation of cells at S phase at 3 micromol/L incubated for 72 hrs by propidium iodide staining based flow cytometry analysis (reference value: 3.6 %); type: toxicity; details: 3 µM, dose 3 µmol/L; how it was run: as §1
[12] = Inhibition of CDK2/cyclin A (unknown origin); set-up: species or system Homo sapiens
[13] = target: Platelet-derived growth factor receptor beta (Homo sapiens, UniProt P09619); assay: Inhibition of PDGFR1beta (unknown origin)
NCI-H460 [14] = assay: Induction of cell cycle arrest in human NCI-H460 cells assessed as accumulation of cells at G2-M phase at 3 micromol/L incubated for 48 hrs by propidium iodide staining based flow cytometry analysis (reference value: 22.5 %); type: functional; details: dose 3 µmol/L, at 3 µM
NHDF [15] = assay: Induction of cell cycle arrest in human HDF cells assessed as accumulation of cells at Sub-2N phase at 1 micromol/L incubated for 48 hrs by propidium iodide staining based flow cytometry analysis (reference value: 0.5 %); type: toxicity; details: 1 µM, dose 1 µmol/L; how it was run: as §1
[16] = Inhibition of p53-PLK1 in human HeLa cells assessed as inhibition of p53 phosphorylation at Ser15 residue by ELISA analysis; type: cell-based
How it was run: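 HeLa Tet-On cells carrying tet-inducible p53-PLK1 kinase-domain fusion (T210D), induced overnight with 125 ng/mL doxycycline; ten 3-fold dilutions (30–0.00152 μmol/L final, 0.3% DMSO, 5% serum) for 1 h. Lysates captured on anti-p53-coated plates overnight at 4°C; phospho-Ser15 and total p53 detected with HRP secondary/TMB, A450. IC50 from curve fit.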

[17] = Selectivity ratio of IC50 for cytotoxicity against human HDF cells to IC50 for antiproliferative activity against human NCI-H460 cells; type: toxicity, cell-based; details: HDF cells versus NCI-H460 cells, read-out: Ratio IC50
How it was run: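 HDF (5,000/well) and H460 (2,000/well) cells exposed 3 days to 3-fold dilutions (30–0.00152 μmol/L) in medium with 5% FBS, gentamicin and 0.3% DMSO (low-glucose DMEM for HDF, RPMI 1640 for H460); vehicle controls growing logarithmically. IC50 from each line gives the HDF/H460 ratio.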

NHDF [18] = assay: Induction of cell cycle arrest in human HDF cells assessed as accumulation of cells at Sub-2N phase at 3 micromol/L incubated for 48 hrs by propidium iodide staining based flow cytometry analysis (reference value: 0.5 %); type: toxicity; details: 3 µM, dose 3 µmol/L; how it was run: as §1
[19] = Selectivity ratio of IC50 for cytotoxicity against human HDF cells to IC50 for antiproliferative activity against human HN5 cells; type: toxicity, cell-based; details: HDF cells versus HN5 cells
NCI-H460 [20] = assay: Induction of cell cycle arrest in human NCI-H460 cells assessed as accumulation of cells at >4N phase at 3 micromol/L incubated for 72 hrs by propidium iodide staining based flow cytometry analysis (reference value: 0.9 %); type: functional; details: dose 3 µmol/L, at 3 µM; how it was run: as §1
NHDF [21] = assay: Induction of cell cycle arrest in human HDF cells assessed as accumulation of cells at G1 phase at 3 micromol/L incubated for 72 hrs by propidium iodide staining based flow cytometry analysis (reference value: 85.6 %); type: toxicity; details: 3 µM, dose 3 µmol/L; how it was run: as §1
NCI-H460 [22] = assay: Induction of cell cycle arrest in human NCI-H460 cells assessed as accumulation of cells at G2-M phase at 1 micromol/L incubated for 24 hrs by propidium iodide staining based flow cytometry analysis (reference value: 19.8 %); type: functional; details: dose 1 µmol/L, at 1 µM
[23] = target: Proto-oncogene tyrosine-protein kinase Src (Homo sapiens, UniProt P12931); assay: Inhibition of c-src (unknown origin)
NCI-H460 [24] = assay: Induction of apoptosis in human NCI-H460 cells assessed as increase in caspase-3 activity at 5 micromol/L measured after 46 hrs using AcDEVD-[…] fluorogenic peptide as substrate by plate reader analysis; type: functional, cell-based; details: dose 5.0 µmol/L
How it was run: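 H460 cells seeded at 320,000 per well in six-well plates and given 5 μmol/L for 7 to 72 h. Lysates made in Tris/phosphate buffer, pH 7.5, with Triton X-100. Cleavage of Ac-DEVD-[…] measured by fluorescence, excitation 380 nm, emission 420–460 nm.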

Sequence of Vascular endothelial growth factor receptor 2 (P35968 whole entry): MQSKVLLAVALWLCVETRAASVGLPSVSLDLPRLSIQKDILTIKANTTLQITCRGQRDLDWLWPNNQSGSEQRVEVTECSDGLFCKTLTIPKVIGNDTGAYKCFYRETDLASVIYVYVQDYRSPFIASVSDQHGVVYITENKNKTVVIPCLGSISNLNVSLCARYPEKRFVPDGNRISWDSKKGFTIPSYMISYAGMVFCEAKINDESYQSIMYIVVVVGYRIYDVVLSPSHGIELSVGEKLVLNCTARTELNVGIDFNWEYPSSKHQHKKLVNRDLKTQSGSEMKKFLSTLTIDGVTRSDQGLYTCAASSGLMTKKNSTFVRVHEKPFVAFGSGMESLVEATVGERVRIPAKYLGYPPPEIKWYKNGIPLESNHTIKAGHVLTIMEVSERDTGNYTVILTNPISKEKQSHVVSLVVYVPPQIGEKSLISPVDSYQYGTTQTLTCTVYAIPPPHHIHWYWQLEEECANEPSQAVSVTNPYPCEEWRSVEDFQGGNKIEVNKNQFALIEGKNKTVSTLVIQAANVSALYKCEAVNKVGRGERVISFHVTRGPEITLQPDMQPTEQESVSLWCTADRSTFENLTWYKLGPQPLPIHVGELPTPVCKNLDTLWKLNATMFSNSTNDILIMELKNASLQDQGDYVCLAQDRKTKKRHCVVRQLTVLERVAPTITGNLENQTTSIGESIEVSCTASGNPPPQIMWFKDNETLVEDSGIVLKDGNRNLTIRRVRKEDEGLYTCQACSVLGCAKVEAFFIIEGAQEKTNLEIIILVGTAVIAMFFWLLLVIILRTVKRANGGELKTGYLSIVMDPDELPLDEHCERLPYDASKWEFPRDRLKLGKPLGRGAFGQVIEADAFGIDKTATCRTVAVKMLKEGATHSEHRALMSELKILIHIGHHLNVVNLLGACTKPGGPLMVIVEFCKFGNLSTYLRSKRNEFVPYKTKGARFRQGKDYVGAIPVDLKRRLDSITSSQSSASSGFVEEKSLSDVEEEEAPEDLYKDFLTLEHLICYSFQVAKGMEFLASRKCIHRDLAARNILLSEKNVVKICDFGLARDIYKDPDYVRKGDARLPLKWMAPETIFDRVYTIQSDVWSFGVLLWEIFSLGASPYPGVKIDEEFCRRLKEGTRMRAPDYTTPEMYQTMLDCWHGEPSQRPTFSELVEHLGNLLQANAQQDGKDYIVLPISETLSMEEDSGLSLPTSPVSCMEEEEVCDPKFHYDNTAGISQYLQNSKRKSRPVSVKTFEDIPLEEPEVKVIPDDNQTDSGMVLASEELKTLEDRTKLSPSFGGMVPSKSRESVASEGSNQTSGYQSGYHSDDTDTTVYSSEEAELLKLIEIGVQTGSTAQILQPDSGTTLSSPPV
Sequence of Platelet-derived growth factor receptor beta (P09619 whole entry): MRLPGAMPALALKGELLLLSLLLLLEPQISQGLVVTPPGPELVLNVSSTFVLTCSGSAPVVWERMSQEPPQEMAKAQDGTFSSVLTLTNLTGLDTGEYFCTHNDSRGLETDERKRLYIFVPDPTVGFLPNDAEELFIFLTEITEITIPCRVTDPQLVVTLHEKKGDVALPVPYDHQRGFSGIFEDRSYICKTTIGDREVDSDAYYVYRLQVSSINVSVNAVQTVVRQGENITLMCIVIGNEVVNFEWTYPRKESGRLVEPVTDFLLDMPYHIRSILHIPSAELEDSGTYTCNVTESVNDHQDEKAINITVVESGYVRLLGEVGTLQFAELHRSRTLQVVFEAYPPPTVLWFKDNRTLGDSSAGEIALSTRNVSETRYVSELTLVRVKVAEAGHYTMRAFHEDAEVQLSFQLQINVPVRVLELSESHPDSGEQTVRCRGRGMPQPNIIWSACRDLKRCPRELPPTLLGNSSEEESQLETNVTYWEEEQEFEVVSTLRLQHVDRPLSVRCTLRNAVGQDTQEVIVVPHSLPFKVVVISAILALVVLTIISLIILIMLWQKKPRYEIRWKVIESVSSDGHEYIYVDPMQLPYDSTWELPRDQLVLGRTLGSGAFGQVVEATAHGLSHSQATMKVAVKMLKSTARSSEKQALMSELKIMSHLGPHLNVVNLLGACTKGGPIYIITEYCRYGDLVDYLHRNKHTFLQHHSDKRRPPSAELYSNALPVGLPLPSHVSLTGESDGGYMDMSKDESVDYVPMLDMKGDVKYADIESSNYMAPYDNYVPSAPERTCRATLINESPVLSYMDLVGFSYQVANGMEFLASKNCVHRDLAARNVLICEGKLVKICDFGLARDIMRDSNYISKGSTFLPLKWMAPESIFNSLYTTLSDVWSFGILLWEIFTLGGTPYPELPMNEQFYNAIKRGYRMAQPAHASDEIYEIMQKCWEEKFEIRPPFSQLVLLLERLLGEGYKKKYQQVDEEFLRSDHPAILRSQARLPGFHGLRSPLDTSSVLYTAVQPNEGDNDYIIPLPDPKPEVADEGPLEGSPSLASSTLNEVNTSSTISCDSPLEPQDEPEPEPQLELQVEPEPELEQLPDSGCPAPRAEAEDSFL
Sequence of Proto-oncogene tyrosine-protein kinase Src (P12931 2-536 limits assumed): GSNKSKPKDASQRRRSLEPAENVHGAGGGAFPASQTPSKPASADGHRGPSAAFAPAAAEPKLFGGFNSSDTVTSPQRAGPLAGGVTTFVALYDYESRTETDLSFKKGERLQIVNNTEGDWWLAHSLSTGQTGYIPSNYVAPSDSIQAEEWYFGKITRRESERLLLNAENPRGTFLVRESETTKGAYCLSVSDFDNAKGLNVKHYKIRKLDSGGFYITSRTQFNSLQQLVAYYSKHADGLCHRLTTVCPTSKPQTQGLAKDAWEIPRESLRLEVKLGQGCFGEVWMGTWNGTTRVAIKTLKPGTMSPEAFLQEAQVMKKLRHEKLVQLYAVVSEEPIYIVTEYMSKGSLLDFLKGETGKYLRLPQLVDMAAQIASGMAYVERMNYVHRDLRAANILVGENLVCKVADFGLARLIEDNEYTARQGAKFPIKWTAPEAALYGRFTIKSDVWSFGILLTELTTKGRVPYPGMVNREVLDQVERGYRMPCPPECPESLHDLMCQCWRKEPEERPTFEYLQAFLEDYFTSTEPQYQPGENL

For COc1cc2ncn(-c3cc(OCc4ccccc4C(F)(F)F)c(C(N)=O)s3)c2cc1OC [GW843682X], the Activity (NHDF [1]) was 0.2%, the selectivity ratio [2] was over 10 and the Activity (NCI-H460 [3]) was 29%. It also gave an Activity (NCI-H460 [4]) of 14.4%, an Activity (NHDF [5]) of 19.1% and an Activity (NCI-H460 [6]) of 24.3%. It also gave an Activity (NCI-H460 [7]) of 10.6%, an IC50 [8] of 360 nM and an IC50 (HeLa) of 110 nM. It also gave an Activity (NCI-H460 [9]) of 16%, a viability at 72 h, 3.3 µM [10] of about 30% and an Activity (NHDF [11]) of 8%. It also gave an IC50 [12] of 7600 nM, an IC50 [13] of 160 nM and an Activity (NCI-H460 [14]) of 14.4%. For the same compound, the Activity (NHDF [15]) was 0.9%, the IC50 [16] was 140 nM and the selectivity ratio [17] was over 10. The Activity (NHDF [18]) was 2.3%, the selectivity ratio [19] was 9 and the Activity (NCI-H460 [20]) was 51%. The Activity (NHDF [21]) was 5.6%, the Activity (NCI-H460 [22]) was 33% and the IC50 [23] was over 10000 nM. For the same compound, the Activity (NCI-H460 [24]) was “Active”.
